Results published in ChEMBL document CHEMBL1914430, “Synthesis of some new 1,3,5-trisubstituted pyrazolines bearing benzene sulfonamide as anticancer and anti-inflammatory agents” (Bioorg Med Chem Lett, 2011).

Assays:
Format in all cases: functional
Rattus norvegicus [1] = experiment: Antiinflammatory activity in Wistar rat assessed as inhibition of carrageenan-induced hind paw edema at 20 mg/kg, po administered 30 mins before carrageenan challenge measured after 3 hrs by plethysmometer
Summary of the method: (§1)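 Wistar rats of either sex, 150–175 g, fasted 16 h, n = 6 per group. Compound given orally at 20 mg/kg as a suspension in 1% CMC in water (10 mL/kg); controls got vehicle only. After 30 min, 0.1 mL of 1% carrageenan in saline was injected subplantar into the left hind paw. Paw volume was measured by plethysmometer at 0, 3 and 5 h. Inhibition = (1 − Vt/Vc) × 100, reported as mean ± SEM.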

Rattus norvegicus [2] = experiment: Antiinflammatory activity in Wistar rat assessed as inhibition of carrageenan-induced hind paw edema at 20 mg/kg, po administered 30 mins before carrageenan challenge measured after 5 hrs by plethysmometer; summary of the method: as §1
K562 = experiment: Anticancer activity against human K562 cells after 48 hrs; details: K562, 48 h
Summary of the method: (§2)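 NCI Drug Evaluation Branch 60-cell-line screen across leukemia, melanoma, lung, colon, CNS, ovarian, renal, prostate and breast panels. The incubation period is 48 h. Parameters are derived from dose–response data: GI50 is the concentration giving 50% decrease in net growth, TGI is total growth inhibition, and LC50 is net 50% loss of initial cells. Values beyond the tested range are reported as greater or less than the maximum or minimum concentration.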

A549 = experiment: Anticancer activity against human A549 cells after 48 hrs; details: A549, 48 h; summary of the method: as §2
EKVX = experiment: Anticancer activity against human EKVX cells after 48 hrs; summary of the method: as §2
HOP-62 = experiment: Anticancer activity against human HOP62 cells after 48 hrs; details: HOP-62, 48 h; summary of the method: as §2
NCI-H23 = experiment: Anticancer activity against human NCI-H23 cells after 48 hrs; details: NCI-H23, 48 h
Summary of the method: (§3)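 NCI 60-line panel protocol with a 48 h incubation. Per line: GI50 = concentration giving 50% decrease in net cell growth; TGI = total growth inhibition; LC50 = net 50% loss of initial cells. When the level was not reached or was exceeded, the value is given as greater or less than the highest or lowest concentration tested.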

NCI-H322M = experiment: Anticancer activity against human NCI-H322M cells after 48 hrs; summary of the method: as §3
NCI-H522 = experiment: Anticancer activity against human NCI-H522 cells after 48 hrs; details: NCI-H522, 48 h; summary of the method: as §3
COLO 205 = experiment: Anticancer activity against human COLO205 cells after 48 hrs; details: COLO 205, 48 h; summary of the method: as §2
HCT-116 = experiment: Anticancer activity against human HCT116 cells after 48 hrs; details: HCT-116, 48 h; summary of the method: as §2
KM12 = experiment: Anticancer activity against human KM12 cells after 48 hrs; details: KM12, 48 h; summary of the method: as §2
SF-295 = experiment: Anticancer activity against human SF295 cells after 48 hrs; details: SF-295, 48 h; summary of the method: as §3
SF-539 = experiment: Anticancer activity against human SF539 cells after 48 hrs; details: SF-539, 48 h; summary of the method: as §3
SNB-19 = experiment: Anticancer activity against human SNB19 cells after 48 hrs; details: SNB-19, 48 h; summary of the method: as §3
Malme-3M = experiment: Anticancer activity against human MALME-3M cells after 48 hrs; summary of the method: as §2
UACC-257 = experiment: Anticancer activity against human UACC257 cells after 48 hrs; details: UACC-257, 48 h
Summary of the method: (§4)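 NCI ~60 human tumour cell line panel with a 48 h incubation. GI50 is the concentration giving a 50% fall in net growth, TGI gives total growth inhibition, and LC50 gives a net 50% loss of initial cells. An effect not reached or exceeded is reported as greater or less than the highest or lowest concentration tested.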

UACC-62 = experiment: Anticancer activity against human UACC62 cells after 48 hrs; details: UACC-62, 48 h; summary of the method: as §4
OVCAR-3 = experiment: Anticancer activity against human OVCAR3 cells after 48 hrs; details: OVCAR-3, 48 h; summary of the method: as §3
SK-OV-3 = experiment: Anticancer activity against human SKOV3 cells after 48 hrs; details: SK-OV-3, 48 h; summary of the method: as §3
A498 = experiment: Anticancer activity against human A498 cells after 48 hrs; details: A498, 48 h; summary of the method: as §2
CAKI-1 = experiment: Anticancer activity against human Caki1 cells after 48 hrs; details: CAKI-1, 48 h; summary of the method: as §2
RXF 393 = experiment: Anticancer activity against human RXF393 cells after 48 hrs; details: RXF 393, 48 h; summary of the method: as §3
SN12C = experiment: Anticancer activity against human SN12C cells after 48 hrs; summary of the method: as §3
TK-10 = experiment: Anticancer activity against human TK10 cells after 48 hrs; details: TK-10, 48 h; summary of the method: as §4
UO-31 = experiment: Anticancer activity against human UO31 cells after 48 hrs; details: UO-31, 48 h; summary of the method: as §4
MCF7 = experiment: Anticancer activity against human MCF7 cells after 48 hrs; details: MCF7, 48 h; summary of the method: as §2
BT-549 = experiment: Anticancer activity against human BT549 cells after 48 hrs; details: BT-549, 48 h; summary of the method: as §2
T47D = experiment: Anticancer activity against human T47D cells after 48 hrs; summary of the method: as §4
[3] = read-out: LC50 (the source's name)

## Cc1cc(O)c(C2=NN(c3ccc(S(N)(=O)=O)cc3)C(/C=C/c3ccccc3)C2)cc1Cl (stereo not drawn)
Rattus norvegicus [1]
  inhibition in vivo at 20 mg/kg: 78.9%
Rattus norvegicus [2]
  inhibition in vivo at 20 mg/kg: 71.4%
K562
  GI50: 11.6 µM
  LC50 (concentration killing 50% of initial cells): > 100 µM
  TGI: 87.5 µM
A549
  GI50: 11 µM
  LC50 (net 50% loss of initial cells): 86 µM
  TGI: 30.8 µM
EKVX
  GI50: 14.2 µM
  TGI: 35.3 µM
EKVX; [3]
  CC50: 87.4 µM
HOP-62
  GI50: 3.94 µM
  LC50 (concentration for 50% net loss of initial cells): 37.5 µM
  TGI: 14.1 µM
NCI-H23
  GI50: 1.68 µM
  LC50 (concentration killing 50% of initial cells): 35.4 µM
  TGI: 12.5 µM
NCI-H322M
  GI50: 5.73 µM
  LC50 (net 50% loss of initial cells): > 100 µM
  TGI: 27.5 µM
NCI-H522
  GI50: 4.62 µM
  LC50 (concentration killing 50% of initial cells): 61.8 µM
  TGI: 19.4 µM
COLO 205
  GI50: 10.4 µM
  LC50 (concentration giving net 50% loss of initial cells): 47 µM
  TGI: 22.1 µM
HCT-116
  GI50: 2.4 µM
  TGI: 14.6 µM
HCT-116; [3]
  CC50: 38.2 µM
KM12
  GI50: 11.7 µM
  LC50 (concentration causing net 50% loss of initial cells): > 100 µM
  TGI: 34.8 µM
SF-295
  GI50: 2.36 µM
  LC50 (concentration giving net 50% loss of initial cells): 37.3 µM
  TGI: 11.9 µM
SF-539
  GI50: 2.98 µM
  LC50 (concentration causing net 50% loss of initial cells): 37.5 µM
  TGI: 14 µM
SNB-19
  GI50: 7.84 µM
  TGI: 19.9 µM
SNB-19; [3]
  CC50: 44.7 µM
Malme-3M
  GI50: 3.01 µM
  TGI: 17.4 µM
Malme-3M; [3]
  CC50: 51.9 µM
UACC-257
  GI50: 14.5 µM
  LC50: > 100 µM
  TGI: 45.7 µM
UACC-62
  GI50: 2.89 µM
  LC50: 34 µM
  TGI: 11.4 µM
OVCAR-3
  GI50: 11.5 µM
  LC50 (concentration giving 50% net loss of initial cells): 70.2 µM
  TGI: 28.4 µM
SK-OV-3
  GI50: 5.52 µM
  TGI: 17.9 µM
SK-OV-3; [3]
  CC50: 42.7 µM
A498
  GI50: 14.9 µM
  TGI: 42.4 µM
A498; [3]
  CC50: > 100 µM
CAKI-1
  GI50: 15.3 µM
  LC50 (concentration giving 50% net loss of initial cells): > 100 µM
  TGI: 87.7 µM
RXF 393
  GI50: 6.69 µM
  LC50: 52.6 µM
  TGI: 20.2 µM
SN12C
  GI50: 11.1 µM
  LC50: 59.4 µM
  TGI: 25.6 µM
TK-10
  GI50: 14.8 µM
  LC50: 60.7 µM
  TGI: 29.9 µM
UO-31
  GI50: 15.2 µM
  TGI: 34.9 µM
UO-31; [3]
  CC50: 79.9 µM
MCF7
  GI50: 3.93 µM
  LC50: 40.1 µM
  TGI: 16.1 µM
BT-549
  GI50: 6.12 µM
  TGI: 21.3 µM
BT-549; [3]
  CC50: 54.5 µM
T47D
  GI50: 3.38 µM
  TGI: 14.7 µM
T47D; [3]
  CC50: 44.5 µM
